# Activity calls are given as the source filed them. The rule behind the calls is not given here.
# Tests used:
# [1] = biological target: Polyamine deacetylase HDAC10 (Homo sapiens, UniProt Q969S8); experiment: Inhibition of human recombinant HDAC10 using fluorogenic HDAC substrate measured after 45 mins by fluorimetry assay
# [2] = biological target: Protein deacetylase HDAC6 (Homo sapiens, UniProt Q9UBN7); experiment: Inhibition of human recombinant HDAC6 using fluorogenic HDAC substrate measured after 30 mins by fluorimetry assay
# [3] = organism: Homo sapiens; experiment: Selectivity ratio of IC50 for human recombinant HDAC2 to IC50 for human recombinant HDAC6
# [4] = biological target: T1, Histone deacetylase 1 (Homo sapiens, UniProt Q13547); experiment: Inhibition of human recombinant HDAC1 at 10 uM using fluorogenic HDAC substrate measured after 15 mins by fluorimetry assay relative to control
# T1 sequence (Q13547 whole entry): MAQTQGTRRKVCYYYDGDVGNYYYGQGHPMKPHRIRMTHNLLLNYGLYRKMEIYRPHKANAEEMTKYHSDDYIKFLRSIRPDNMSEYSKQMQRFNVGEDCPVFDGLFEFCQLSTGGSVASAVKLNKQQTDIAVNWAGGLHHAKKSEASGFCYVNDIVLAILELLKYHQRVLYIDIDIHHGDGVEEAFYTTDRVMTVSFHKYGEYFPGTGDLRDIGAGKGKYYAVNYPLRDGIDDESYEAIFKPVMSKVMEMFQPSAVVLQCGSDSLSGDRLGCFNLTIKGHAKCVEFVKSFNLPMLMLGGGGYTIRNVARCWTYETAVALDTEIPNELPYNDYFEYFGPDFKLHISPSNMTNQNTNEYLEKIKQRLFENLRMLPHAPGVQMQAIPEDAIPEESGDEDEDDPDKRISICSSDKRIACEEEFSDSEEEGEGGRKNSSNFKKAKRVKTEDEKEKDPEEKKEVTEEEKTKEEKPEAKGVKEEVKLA
# [5] = biological target: T2, Histone deacetylase 2 (Homo sapiens, UniProt Q92769); experiment: Inhibition of human recombinant HDAC2 at 10 uM using fluorogenic HDAC substrate measured after 15 mins by fluorimetry assay relative to control
# T2 sequence (Q92769 whole entry): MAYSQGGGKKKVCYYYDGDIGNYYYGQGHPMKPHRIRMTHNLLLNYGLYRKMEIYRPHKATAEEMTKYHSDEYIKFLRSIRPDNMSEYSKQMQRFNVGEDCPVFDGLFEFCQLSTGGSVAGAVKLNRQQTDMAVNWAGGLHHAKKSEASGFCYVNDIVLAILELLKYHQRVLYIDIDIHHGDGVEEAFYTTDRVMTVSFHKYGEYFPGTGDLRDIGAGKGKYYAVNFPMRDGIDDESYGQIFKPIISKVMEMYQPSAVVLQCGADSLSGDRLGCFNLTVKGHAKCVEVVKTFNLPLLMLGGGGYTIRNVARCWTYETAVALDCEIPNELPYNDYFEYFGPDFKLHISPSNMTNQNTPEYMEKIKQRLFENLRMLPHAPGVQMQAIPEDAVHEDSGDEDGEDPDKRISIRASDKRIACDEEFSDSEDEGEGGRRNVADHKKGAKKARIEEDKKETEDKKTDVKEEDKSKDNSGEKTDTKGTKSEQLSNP
# [6] = biological target: T3, Histone deacetylase 4 (Homo sapiens, UniProt P56524); experiment: Inhibition of human recombinant HDAC4 using fluorogenic HDAC substrate class 2a measured after 30 mins by fluorimetry assay
# T3 sequence (P56524 whole entry): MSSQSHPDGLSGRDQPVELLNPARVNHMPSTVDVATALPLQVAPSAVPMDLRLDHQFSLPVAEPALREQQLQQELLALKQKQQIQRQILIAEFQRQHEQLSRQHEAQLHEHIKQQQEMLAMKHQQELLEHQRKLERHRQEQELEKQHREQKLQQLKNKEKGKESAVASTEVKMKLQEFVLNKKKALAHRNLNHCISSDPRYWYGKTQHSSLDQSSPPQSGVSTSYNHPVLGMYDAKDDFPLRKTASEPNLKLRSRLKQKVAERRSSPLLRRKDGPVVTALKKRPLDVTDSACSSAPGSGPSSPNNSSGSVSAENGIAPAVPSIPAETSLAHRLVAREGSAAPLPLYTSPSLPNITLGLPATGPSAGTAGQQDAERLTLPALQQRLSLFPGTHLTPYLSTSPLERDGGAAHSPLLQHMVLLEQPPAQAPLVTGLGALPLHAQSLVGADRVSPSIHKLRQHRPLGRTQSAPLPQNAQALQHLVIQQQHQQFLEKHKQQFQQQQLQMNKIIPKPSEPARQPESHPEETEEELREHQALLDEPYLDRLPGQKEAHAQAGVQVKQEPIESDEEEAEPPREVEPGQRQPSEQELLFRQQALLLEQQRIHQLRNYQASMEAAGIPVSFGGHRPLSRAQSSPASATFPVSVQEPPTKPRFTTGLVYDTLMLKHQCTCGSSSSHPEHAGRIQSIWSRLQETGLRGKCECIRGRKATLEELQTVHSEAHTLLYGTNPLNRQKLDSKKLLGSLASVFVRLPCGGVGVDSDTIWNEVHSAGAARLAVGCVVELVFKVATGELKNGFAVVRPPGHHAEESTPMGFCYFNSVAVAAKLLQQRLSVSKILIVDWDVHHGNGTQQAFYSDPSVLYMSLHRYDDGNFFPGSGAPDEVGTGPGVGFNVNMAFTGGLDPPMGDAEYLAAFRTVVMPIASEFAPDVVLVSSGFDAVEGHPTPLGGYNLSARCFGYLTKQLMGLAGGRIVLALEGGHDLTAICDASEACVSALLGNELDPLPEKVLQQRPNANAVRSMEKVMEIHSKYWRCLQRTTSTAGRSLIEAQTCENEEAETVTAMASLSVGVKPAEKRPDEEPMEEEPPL
# [7] = biological target: T4, Protein deacetylase HDAC6 (Homo sapiens) (UniProt Q9UBN7); experiment: Inhibition of HDAC6 in human A549 cells assessed as increase in alpha tubulin acetylation at 20 uM measured after 6 to 20 hrs by Western blot analysis; format: cell-based
# T4 sequence (whole entry): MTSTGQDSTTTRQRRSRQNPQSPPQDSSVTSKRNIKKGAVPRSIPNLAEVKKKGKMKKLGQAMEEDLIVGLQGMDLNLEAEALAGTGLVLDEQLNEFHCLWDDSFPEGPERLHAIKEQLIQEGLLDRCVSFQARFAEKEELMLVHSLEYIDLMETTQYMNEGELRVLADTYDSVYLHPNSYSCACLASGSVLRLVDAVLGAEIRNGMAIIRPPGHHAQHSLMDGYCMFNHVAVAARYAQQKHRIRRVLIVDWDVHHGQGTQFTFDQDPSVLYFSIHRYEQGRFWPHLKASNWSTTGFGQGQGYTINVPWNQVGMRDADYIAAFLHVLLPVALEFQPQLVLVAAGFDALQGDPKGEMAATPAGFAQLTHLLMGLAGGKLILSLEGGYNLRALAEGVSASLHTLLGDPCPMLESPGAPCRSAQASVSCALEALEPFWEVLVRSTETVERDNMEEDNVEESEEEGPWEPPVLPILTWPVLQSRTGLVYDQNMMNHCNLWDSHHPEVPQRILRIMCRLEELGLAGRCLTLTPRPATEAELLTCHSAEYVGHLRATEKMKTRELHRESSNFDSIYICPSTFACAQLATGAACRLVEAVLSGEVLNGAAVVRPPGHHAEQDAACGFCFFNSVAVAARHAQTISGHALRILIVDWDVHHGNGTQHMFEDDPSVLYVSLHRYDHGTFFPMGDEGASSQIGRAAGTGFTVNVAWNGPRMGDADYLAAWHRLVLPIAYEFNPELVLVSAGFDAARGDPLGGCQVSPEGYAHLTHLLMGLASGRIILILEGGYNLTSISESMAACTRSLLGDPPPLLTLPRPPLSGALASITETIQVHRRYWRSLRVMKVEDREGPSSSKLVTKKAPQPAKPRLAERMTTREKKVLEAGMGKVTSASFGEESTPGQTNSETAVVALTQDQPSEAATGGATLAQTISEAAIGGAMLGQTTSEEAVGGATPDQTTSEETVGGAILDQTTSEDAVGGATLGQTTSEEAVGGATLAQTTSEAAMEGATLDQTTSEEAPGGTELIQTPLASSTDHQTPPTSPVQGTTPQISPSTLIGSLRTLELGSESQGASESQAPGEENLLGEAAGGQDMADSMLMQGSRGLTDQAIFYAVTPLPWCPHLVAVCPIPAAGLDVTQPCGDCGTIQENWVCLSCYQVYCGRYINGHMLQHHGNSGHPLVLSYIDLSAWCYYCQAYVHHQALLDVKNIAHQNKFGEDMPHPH
# Method in brief: (§1)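 Meso 163 mesothelioma and A549 lung adenocarcinoma cells exposed to agent for 6 or 20 h; histone H3 and alpha-tubulin acetylation analysed by western blot with molecular-weight markers.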
# [8] = biological target: Histone deacetylase 8 (Homo sapiens) (UniProt Q9BY41); experiment: Inhibition of human recombinant HDAC8 at 10 uM using fluorogenic HDAC substrate measured after 60 mins by fluorimetry assay relative to control
# [9] = biological target: T4, Protein deacetylase HDAC6 (Homo sapiens); experiment: Inhibition of HDAC6 in human Meso163 cells assessed as increase in alpha tubulin acetylation at 20 uM measured after 6 to 20 hrs by Western blot analysis; format: cell-based; method in brief: as §1
# [10] = biological target: T5, Histone deacetylase 5 (Homo sapiens, UniProt Q9UQL6); experiment: Inhibition of human recombinant HDAC5 using fluorogenic HDAC substrate class 2a measured after 30 mins by fluorimetry assay
# T5 sequence (Q9UQL6 whole entry): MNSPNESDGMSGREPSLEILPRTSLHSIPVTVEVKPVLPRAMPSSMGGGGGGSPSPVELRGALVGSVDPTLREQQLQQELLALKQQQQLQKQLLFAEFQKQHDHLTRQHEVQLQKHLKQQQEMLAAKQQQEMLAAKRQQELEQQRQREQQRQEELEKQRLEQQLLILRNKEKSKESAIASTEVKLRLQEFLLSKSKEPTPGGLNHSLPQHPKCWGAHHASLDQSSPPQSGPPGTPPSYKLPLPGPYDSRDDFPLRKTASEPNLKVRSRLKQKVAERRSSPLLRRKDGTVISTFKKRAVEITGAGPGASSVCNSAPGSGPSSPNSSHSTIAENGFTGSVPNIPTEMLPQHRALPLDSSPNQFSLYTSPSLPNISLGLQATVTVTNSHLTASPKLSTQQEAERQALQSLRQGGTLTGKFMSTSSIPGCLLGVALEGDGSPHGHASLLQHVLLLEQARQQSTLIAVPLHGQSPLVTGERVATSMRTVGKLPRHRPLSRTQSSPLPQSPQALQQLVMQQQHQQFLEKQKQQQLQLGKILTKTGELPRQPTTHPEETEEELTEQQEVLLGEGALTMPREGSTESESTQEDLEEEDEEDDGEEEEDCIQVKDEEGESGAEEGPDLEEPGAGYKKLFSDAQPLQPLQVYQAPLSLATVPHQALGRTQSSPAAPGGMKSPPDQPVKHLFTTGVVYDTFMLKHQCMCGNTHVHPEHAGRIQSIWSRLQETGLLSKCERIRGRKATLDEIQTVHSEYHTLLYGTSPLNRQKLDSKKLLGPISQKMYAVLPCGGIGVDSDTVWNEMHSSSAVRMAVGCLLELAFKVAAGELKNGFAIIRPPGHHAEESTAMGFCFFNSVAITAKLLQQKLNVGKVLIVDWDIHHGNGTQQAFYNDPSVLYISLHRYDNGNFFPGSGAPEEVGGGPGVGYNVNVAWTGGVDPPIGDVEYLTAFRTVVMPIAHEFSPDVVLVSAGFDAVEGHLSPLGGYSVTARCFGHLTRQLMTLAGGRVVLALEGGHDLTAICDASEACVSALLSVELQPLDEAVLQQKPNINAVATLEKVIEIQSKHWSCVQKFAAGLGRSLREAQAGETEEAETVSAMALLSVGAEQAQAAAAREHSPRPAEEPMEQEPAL
# [11] = biological target: T4, Protein deacetylase HDAC6 (Homo sapiens); experiment: Inhibition of HDAC6 in human A549 cells assessed as upregulation of E-cadherin mRNA expression at 20 uM after 24 hrs by RT-Sybr green PCR analysis; format: cell-based
# Method in brief: (§2)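 Meso 163 and A549 cells treated for 24 h; E-cadherin, Sema-3F and p21 mRNA quantified by real-time PCR; means ± S.E.M. of four independent experiments.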
# [12] = biological target: Polyamine deacetylase HDAC10 (Homo sapiens) (UniProt Q969S8); experiment: Inhibition of human recombinant HDAC10 at 10 uM using fluorogenic HDAC substrate measured after 45 mins by fluorimetry assay relative to control
# Sequence of Polyamine deacetylase HDAC10 (Homo sapiens) (Q969S8 whole entry): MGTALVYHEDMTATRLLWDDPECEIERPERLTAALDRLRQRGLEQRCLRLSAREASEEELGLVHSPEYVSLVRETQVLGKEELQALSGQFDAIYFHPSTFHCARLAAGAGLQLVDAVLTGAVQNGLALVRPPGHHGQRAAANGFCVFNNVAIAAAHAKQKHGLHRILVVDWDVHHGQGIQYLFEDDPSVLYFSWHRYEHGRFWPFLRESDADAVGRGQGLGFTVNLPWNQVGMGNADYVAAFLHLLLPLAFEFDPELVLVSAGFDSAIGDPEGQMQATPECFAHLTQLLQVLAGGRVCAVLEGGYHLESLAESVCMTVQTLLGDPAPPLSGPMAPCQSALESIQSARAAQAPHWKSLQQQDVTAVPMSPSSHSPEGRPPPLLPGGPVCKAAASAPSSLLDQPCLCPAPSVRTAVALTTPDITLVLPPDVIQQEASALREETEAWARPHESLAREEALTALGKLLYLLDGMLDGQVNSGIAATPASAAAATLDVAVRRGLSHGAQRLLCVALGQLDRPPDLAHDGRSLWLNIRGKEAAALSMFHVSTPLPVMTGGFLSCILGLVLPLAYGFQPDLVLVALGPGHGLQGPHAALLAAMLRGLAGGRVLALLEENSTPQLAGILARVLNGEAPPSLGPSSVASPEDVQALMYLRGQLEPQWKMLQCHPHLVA
# [13] = tested on: A549; experiment: cells; format: functional, cell-based; conditions: Homo sapiens, A549, 72 h
# [14] = biological target: T1, Histone deacetylase 1; experiment: Inhibition of human recombinant HDAC1 using fluorogenic HDAC substrate measured after 15 mins by fluorimetry assay
# [15] = biological target: Histone deacetylase 8 (Homo sapiens, UniProt Q9BY41); experiment: Inhibition of human recombinant HDAC8 using fluorogenic HDAC substrate measured after 60 mins by fluorimetry assay
# [16] = biological target: T2, Histone deacetylase 2; experiment: Inhibition of human recombinant HDAC2 using fluorogenic HDAC substrate measured after 15 mins by fluorimetry assay
# [17] = biological target: Histone deacetylase; format: cell-based, Homo sapiens
# [18] = cells; format: functional, cell-based; conditions: Homo sapiens, 72 h
# [19] = biological target: T4, Protein deacetylase HDAC6 (Homo sapiens); experiment: Inhibition of HDAC6 in human Meso163 cells assessed as upregulation of semaphorin 3F mRNA expression at 20 uM after 24 hrs by RT-Sybr green PCR analysis; format: cell-based; method in brief: as §2
# [20] = biological target: T4, Protein deacetylase HDAC6 (Homo sapiens); experiment: Inhibition of human recombinant HDAC6 at 10 uM using fluorogenic HDAC substrate measured after 30 mins by fluorimetry assay relative to control
# [21] = biological target: Histone deacetylase 11 (Homo sapiens) (UniProt Q96DB2); experiment: Inhibition of human recombinant HDAC11 at 10 uM using fluorogenic HDAC substrate class 2a measured after 30 mins by fluorimetry assay relative to control
# [22] = organism: Homo sapiens; experiment: Selectivity ratio of IC50 for human recombinant HDAC8 to IC50 for human recombinant HDAC6
# [23] = biological target: T4, Protein deacetylase HDAC6 (Homo sapiens); experiment: Inhibition of HDAC6 in human Meso163 cells assessed as upregulation of p21 mRNA expression at 20 uM after 24 hrs by RT-Sybr green PCR analysis; format: cell-based; method in brief: as §2
# [24] = biological target: NAD-dependent protein deacetylase sirtuin-1 (Homo sapiens) (UniProt Q96EB6); experiment: Inhibition of human recombinant sirtuin 1 at 10 uM using fluorogenic HDAC substrate measured after 20 mins by fluorimetry assay relative to control
# [25] = biological target: Histone deacetylase 11 (Homo sapiens, UniProt Q96DB2); experiment: Inhibition of human recombinant HDAC11 using fluorogenic HDAC substrate class 2a measured after 30 mins by fluorimetry assay
# [26] = biological target: NAD-dependent protein deacetylase sirtuin-3, mitochondrial (Homo sapiens) (UniProt Q9NTG7); experiment: Inhibition of human recombinant sirtuin 3 at 10 uM using fluoro-lysine sirtuin 2 deacetylase substrate measured after 45 mins by fluorimetry assay relative to control
# Sequence of NAD-dependent protein deacetylase sirtuin-3, mitochondrial (Homo sapiens) (Q9NTG7 whole entry): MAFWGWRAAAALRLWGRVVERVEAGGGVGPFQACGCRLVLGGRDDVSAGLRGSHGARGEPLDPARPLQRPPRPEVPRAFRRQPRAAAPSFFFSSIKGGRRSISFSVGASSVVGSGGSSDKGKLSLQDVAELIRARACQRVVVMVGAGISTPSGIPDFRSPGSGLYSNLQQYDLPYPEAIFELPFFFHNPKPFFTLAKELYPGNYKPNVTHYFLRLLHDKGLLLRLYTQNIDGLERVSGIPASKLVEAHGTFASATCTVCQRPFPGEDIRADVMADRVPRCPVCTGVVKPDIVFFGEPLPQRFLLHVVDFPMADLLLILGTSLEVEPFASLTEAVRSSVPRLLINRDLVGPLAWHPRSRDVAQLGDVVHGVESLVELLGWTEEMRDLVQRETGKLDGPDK
# [27] = organism: Homo sapiens; experiment: Selectivity ratio of IC50 for human recombinant HDAC10 to IC50 for human recombinant HDAC6
# [28] = biological target: T6, Histone deacetylase 3 (Homo sapiens, UniProt O15379)
# T6 sequence (O15379 whole entry): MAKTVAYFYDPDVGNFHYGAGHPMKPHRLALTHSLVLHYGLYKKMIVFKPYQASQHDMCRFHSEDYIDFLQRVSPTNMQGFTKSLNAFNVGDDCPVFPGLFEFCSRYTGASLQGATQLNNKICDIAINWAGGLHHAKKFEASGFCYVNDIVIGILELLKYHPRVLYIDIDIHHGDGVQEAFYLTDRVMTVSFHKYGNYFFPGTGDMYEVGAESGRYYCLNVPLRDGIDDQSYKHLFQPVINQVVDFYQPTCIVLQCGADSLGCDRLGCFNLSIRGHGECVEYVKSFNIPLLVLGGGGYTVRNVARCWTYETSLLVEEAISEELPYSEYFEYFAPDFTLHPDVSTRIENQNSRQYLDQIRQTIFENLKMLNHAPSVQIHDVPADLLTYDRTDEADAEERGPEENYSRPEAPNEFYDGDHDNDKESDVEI
# [29] = biological target: T4, Protein deacetylase HDAC6 (Homo sapiens); experiment: Inhibition of HDAC6 in human Meso163 cells assessed as upregulation of E-cadherin mRNA expression at 20 uM after 24 hrs by RT-Sybr green PCR analysis; format: cell-based; method in brief: as §2
# [30] = biological target: T6, Histone deacetylase 3; experiment: Inhibition of human recombinant HDAC3 at 10 uM using fluorogenic HDAC substrate measured after 10 mins by fluorimetry assay relative to control
# [31] = cells; format: functional, cell-based; conditions: Homo sapiens, 72 h; remark: listed apart in the source
# [32] = biological target: Histone deacetylase 9 (Homo sapiens, UniProt Q9UKV0); experiment: Inhibition of human recombinant HDAC9 using fluorogenic HDAC substrate class 2a measured after 30 mins by fluorimetry assay
# [33] = organism: Homo sapiens; experiment: Selectivity ratio of IC50 for human recombinant HDAC11 to IC50 for human recombinant HDAC6
# [34] = organism: Homo sapiens; experiment: Selectivity ratio of IC50 for human recombinant HDAC3 to IC50 for human recombinant HDAC6
# [35] = biological target: T3, Histone deacetylase 4; experiment: Inhibition of human recombinant HDAC4 at 10 uM using fluorogenic HDAC substrate class 2a measured after 30 mins by fluorimetry assay relative to control
# [36] = biological target: T4, Protein deacetylase HDAC6 (Homo sapiens); experiment: Inhibition of HDAC6 in human Meso163 cells assessed as increase in histone H3 acetylation at 20 uM measured after 6 to 20 hrs by Western blot analysis; format: cell-based; method in brief: as §1
# [37] = biological target: Histone deacetylase 7 (Homo sapiens, UniProt Q8WUI4); experiment: Inhibition of human recombinant HDAC7 using fluorogenic HDAC substrate class 2a measured after 45 mins by fluorimetry assay
# [38] = biological target: T4, Protein deacetylase HDAC6 (Homo sapiens); experiment: Inhibition of HDAC6 in human A549 cells assessed as upregulation of p21 mRNA expression at 20 uM after 24 hrs by RT-Sybr green PCR analysis; format: cell-based; method in brief: as §2
# [39] = organism: Homo sapiens; experiment: Selectivity ratio of IC50 for human recombinant HDAC1 to IC50 for human recombinant HDAC6
# [40] = biological target: T4, Protein deacetylase HDAC6 (Homo sapiens); experiment: Inhibition of HDAC6 in human A549 cells assessed as increase in histone H3 acetylation at 20 uM measured after 6 to 20 hrs by Western blot analysis; format: cell-based; method in brief: as §1
# [41] = biological target: T4, Protein deacetylase HDAC6 (Homo sapiens); experiment: Inhibition of HDAC6 in human A549 cells assessed as upregulation of semaphorin 3F mRNA expression at 20 uM after 24 hrs by RT-Sybr green PCR analysis; format: cell-based; method in brief: as §2
# [42] = cells; format: functional, cell-based; conditions: Homo sapiens, 72 h; remark: listed apart in the source
# [43] = biological target: T5, Histone deacetylase 5; experiment: Inhibition of human recombinant HDAC5 at 10 uM using fluorogenic HDAC substrate class 2a measured after 30 mins by fluorimetry assay relative to control
# [44] = biological target: NAD-dependent protein deacetylase sirtuin-2 (Homo sapiens, UniProt Q8IXJ6); experiment: Inhibition of human recombinant sirtuin 2 using fluoro-lysine sirtuin 2 deacetylase substrate measured after 60 mins by fluorimetry assay
# Sequence of Polyamine deacetylase HDAC10 (Q969S8 whole entry): as the sequence (Q969S8 whole entry) above
smiles,measurement,setting,value
COC(=O)c1ccc2ccccc2c1OCCCCCCCC(=O)NO,IC50,[1],1.6 µM
same,IC50,[2],0.095 µM
same,Ratio IC50,[3],17 to 37
same,inhibition,[4],84.7%
same,inhibition,[5],67.1%
same,IC50,[6],Not Active
same,Activity,[7],Active
same,inhibition,[8],93.1%
same,Activity,[9],Active
same,IC50,[10],Not Active
same,Activity,[11],Active
same,inhibition,[12],82.3%
same,IC50,[13],62.4 µM
same,IC50,[14],3.5 µM
same,IC50,[15],1.6 µM
same,IC50,[16],3.4 µM
same,EC50,[17],7.84 µM
same,IC50,[18],15.6 µM
same,Activity,[19],Active
same,inhibition,[20],104%
same,inhibition,[21],57.2%
same,Ratio IC50,[22],17 to 37
same,Activity,[23],Active
same,inhibition,[24],-2.6%
same,IC50,[25],6.6 µM
same,inhibition,[26],-8.2%
same,Ratio IC50,[27],17 to 37
same,IC50,[28],1 µM
same,Activity,[29],Active
same,inhibition,[30],87.9%
same,IC50,[31],15.9 µM
same,IC50,[32],Not Active
same,Ratio IC50,[33],17 to 37
same,Ratio IC50,[34],10
same,inhibition,[35],-4.8%
same,Activity,[36],Active
same,IC50,[37],Not Active
same,Activity,[38],Active
same,Ratio IC50,[39],17 to 37
same,Activity,[40],Active
same,Activity,[41],Active
same,IC50,[42],15.7 µM
same,inhibition,[43],2.8%
COC(=O)c1ccc2ccccc2c1OCCCCCCCC(=O)Nc1ccccc1N,EC50,[17],8.14 µM
CC(=O)Nc1ccc(C(=O)Nc2ccccc2N)cc1 [TACEDINALINE],IC50,[13],16 µM
same,IC50,[18],7.83 µM
same,IC50,[31],15.8 µM
same,IC50,[42],3.9 µM
Cc1ccc(C(=O)Nc2ccc(S(=O)(=O)O)c3cc(S(=O)(=O)O)cc(S(=O)(=O)O)c23)cc1NC(=O)c1cccc(NC(=O)Nc2cccc(C(=O)Nc3cc(C(=O)Nc4ccc(S(=O)(=O)O)c5cc(S(=O)(=O)O)cc(S(=O)(=O)O)c45)ccc3C)c2)c1 [SURAMIN],IC50,[44],17 µM
